Data as given in ChEMBL document CHEMBL3272107, “Design of potent antagonists of the vasopressor response to arginine-vasopressin” (J Med Chem, 1978).
*1 amine or outer side, *2 acyl side, *3 side chain or, on linkers, in order; H or OH if unused. Where a SMILES comes first, the peptide text is derived from it. Bridges are numbered along the chain shown (N, C = ends). X1 = CC(C)(CC(=O)[*:1])S[*:2]

Legend:
[1] = test system: Rattus norvegicus; assay: Vasopressor activity in iv dosed phenoxybenzamine treated rat; type: functional
In short: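 Rats pretreated with phenoxybenzamine, under urethane anesthesia, analogue given intravenously; vasopressor (blood pressure) response measured, antagonism expressed as pA2 by Schild method, pA2 calculated per assay group and reported as mean ± SE with number of assays.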

[2] = test system: Rattus norvegicus; assay: Antidiuretic activity in iv dosed rat; type: functional, Urine
In short: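 Rats under ethanol anesthesia, analogue given intravenously; antidiuretic response measured by previously described method.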

[3] = test system: Rattus norvegicus; assay: Antivasopressor activity in iv dosed phenoxybenzamine treated rat assessed as inhibition of arginine-vasopressin-induced effect; type: functional, organism-based; conditions: read-out: pA2 (converted)
In short: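 Rats pretreated with phenoxybenzamine and anaesthetised with urethane; pressor response to arginine-vasopressin recorded with and without intravenous analogue. pA2 derived by the Schild method, one pA2 calculated per assay group, reported as mean ± SE across groups, number of assays stated.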

With `COc1ccc(C[C@@H]2NC(=O)[C@@H](N)CSSC[C@@H](C(=O)N3CCC[C@H]3C(=O)N[C@@H](CCCNC(=N)N)C(=O)NCC(N)=O)NC(=O)[C@H](CC(N)=O)NC(=O)[C@H](CCC(N)=O)NC(=O)[C@H](Cc3ccccc3)NC2=O)cc1` the Activity [1] was 9.7 U/mg and the Activity [2] was 386 U/mg.

`COc1ccc(C[C@@H]2NC(=O)[C@@H](N)CSSC[C@@H](C(=O)N3CCC[C@H]3C(=O)N[C@@H](CCCCN)C(=O)NCC(N)=O)NC(=O)[C@H](CC(N)=O)NC(=O)[C@H](CCC(N)=O)NC(=O)[C@H](Cc3ccccc3)NC2=O)cc1` showed an Activity [1] of 2.4 U/mg and an Activity [2] of 79 U/mg.

Work on `CC[C@H](C)[C@@H]1NC(=O)[C@H](Cc2ccc(OC)cc2)NC(=O)[C@@H](N)CSSC[C@@H](C(=O)N2CCC[C@H]2C(=O)N[C@@H](CC(C)C)C(=O)NCC(N)=O)NC(=O)[C@H](CC(N)=O)NC(=O)[C@H](CCC(N)=O)NC1=O` yielded an Activity [2] of 0.01 U/mg.

In the case of `COc1ccc(C[C@@H]2NC(=O)CC(C)(C)SSC[C@@H](C(=O)N3CCC[C@H]3C(=O)N[C@@H](CCCN=C(N)N)C(=O)NCC(N)=O)NC(=O)[C@H](CC(N)=O)NC(=O)[C@H](CCC(N)=O)NC(=O)[C@H](Cc3ccccc3)NC2=O)cc1` (Y(Me)FQNCPRG-NH2; linker N-5 via X1), the Kb [3] is reported as 11 nM and the Activity [2] is reported as 3.5 U/mg.

In the case of `CC1(C)CC(=O)N[C@@H](Cc2ccc(O)cc2)C(=O)N[C@@H](Cc2ccccc2)C(=O)N[C@@H](CCC(N)=O)C(=O)N[C@@H](CC(N)=O)C(=O)N[C@H](C(=O)N2CCC[C@H]2C(=O)N[C@@H](CCCNC(=N)N)C(=O)NCC(N)=O)CSS1` (YFQNCPRG-NH2; linker N-5 via X1), the Activity [2] is reported as 42 U/mg.

`CC[C@H](C)[C@@H]1NC(=O)[C@H](Cc2ccc(O)cc2)NC(=O)CCSSC[C@@H](C(=O)N2CCC[C@H]2C(=O)N[C@@H](CC(C)C)C(=O)NCC(N)=O)NC(=O)[C@H](CC(N)=O)NC(=O)[C@H](CCC(N)=O)NC1=O` [DEMOXYTOCIN] gave an Activity [1] of 1.44 U/mg and an Activity [2] of 19 U/mg.

In the case of `N=C(N)NCCC[C@@H](NC(=O)[C@@H]1CCCN1C(=O)[C@@H]1CSSCCC(=O)N[C@@H](Cc2ccc(O)cc2)C(=O)N[C@@H](Cc2ccccc2)C(=O)N[C@@H](CCC(N)=O)C(=O)N[C@@H](CC(N)=O)C(=O)N1)C(=O)NCC(N)=O` [DESMOPRESSIN], the Activity [1] is reported as 346 U/mg.

In the case of `NCCCC[C@H](NC(=O)[C@@H]1CCCN1C(=O)[C@@H]1CSSC[C@H](N)C(=O)N[C@@H](Cc2ccc(O)cc2)C(=O)N[C@@H](Cc2ccccc2)C(=O)N[C@@H](CCC(N)=O)C(=O)N[C@@H](CC(N)=O)C(=O)N1)C(=O)NCC(N)=O` [LYPRESSIN], the Activity [1] is reported as 285 U/mg and the Activity [2] is reported as 212 U/mg.

With `CC[C@H](C)[C@@H]1NC(=O)[C@H](Cc2ccc(O)cc2)NC(=O)[C@@H](N)CSSC[C@@H](C(=O)N2CCC[C@H]2C(=O)N[C@@H](CC(C)C)C(=O)NCC(N)=O)NC(=O)[C@H](CC(N)=O)NC(=O)[C@H](CCC(N)=O)NC1=O` [OXYTOCIN] the Activity [2] was 4 U/mg.

With `N=C(N)NCCC[C@H](NC(=O)[C@@H]1CCCN1C(=O)[C@@H]1CSSC[C@H](N)C(=O)N[C@@H](Cc2ccc(O)cc2)C(=O)N[C@@H](Cc2ccccc2)C(=O)N[C@@H](CCC(N)=O)C(=O)N[C@@H](CC(N)=O)C(=O)N1)C(=O)NCC(N)=O` [VASOPRESSIN] the Activity [2] was 323 U/mg.
